ChEMBL document CHEMBL2177013, “Synthesis and biological evaluation of tylophorine-derived dibenzoquinolines as orally active agents: exploration of the role of tylophorine e ring on biological activity” (J Med Chem, 2012)
In brackets after ≈: the same amount, converted by molar mass. Activity calls are given as the source filed them. The rule behind the calls is not given here.

Key:
[1] = system: Transmissible gastroenteritis virus; experiment: Antiviral activity against Transmissible gastroenteritis virus infected in ST cells pre-treated 2 hrs before virus infection measured 6 hrs post virus infection by immunofluorescent assay; type: functional, organism-based; details: Alphacoronavirus 1, ST
In short: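 ST cells, with or without 2 h compound pretreatment (10 concentrations), infected with TGEV at MOI 10. Immunofluorescence with anti-spike and anti-nucleocapsid antibodies at 6 hpi. EC50 from dose–response curves, mean of at least three experiments, each in duplicate.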

[2] = system: NCI-H460; experiment: Growth inhibition of human NCI-H460 cells; type: functional
In short: (§1)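 Cells seeded per well: NUGC-3 4500, HONE-1 6000, MCF-7 6500, NCI-H460 2500, HepG2 10000, A549 5000; A549 grown in RPMI 1640 with 2 g/L NaHCO₃, 2 mM L-glutamine and 10% FBS. GI₅₀ = concentration giving 50% growth inhibition, mean of at least three experiments each in duplicate. Paclitaxel served as positive control.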

[3] = system: NUGC-3; experiment: Growth inhibition of human NUGC3 cells; type: functional; in short: as §1
[4] = system: MCF7; experiment: Growth inhibition of human MCF7 cells; type: functional; in short: as §1
[5] = Growth inhibition of human HONE1 cells; type: functional; in short: as §1
[6] = system: SF-268; experiment: Growth inhibition of human SF268 cells; type: functional
In short: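 SF-268 glioblastoma cells seeded 7500 cells/well in 96-well plates; growth inhibition measured with compound. GI50 as mean of at least three experiments, each in duplicate; paclitaxel positive control.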

[7] = Solubility in DMA; type: physicochemical
[8] = Oral bioavailability in Sprague-Dawley rat at 3 mg/kg by HPLC-MS method; type: ADME, organism-based; details: in vivo
In short: (§2)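 Male rats (330−380 g, 9−10 weeks), jugular vein cannula implanted 1 day before, fasted. 3 mg/kg given iv or orally (n = 3) in DMA/PEG400 30/70 v/v. Blood (150 μL) drawn at 0, 2, 5 (iv only), 15, 30 min and 1, 2, 4, 6, 8, 12, 24 h; plasma analysed by HPLC-MS; noncompartmental analysis.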

[9] = Solubility in DMSO; type: physicochemical
In short: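 Compound dissolved in DMSO with sonication; maximal volume before precipitation measured and used to calculate saturation solubility.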

[10] = system: RAW264.7; experiment: Reduction in LPS/INFgamma-induced COX2 protein expression in mouse RAW264.7 cells incubated for 20 hrs by Western blotting; type: functional, cell-based
In short: (§3)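 LPS/IFNγ-stimulated RAW264.7 cells treated with compound for 20 h. iNOS, COX-2 and GAPDH detected by Western blot; representative of at least three independent experiments.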

[11] = Apparent elimination half life in Sprague-Dawley rat at 3 mg/kg, po by HPLC-MS method; type: ADME, organism-based; parameters: dose 3 mg/kg, route oral; details: in vivo, read-out: betat1/2(app) (converted); in short: as §2
[12] = Cmax in Sprague-Dawley rat at 3 mg/kg, po by HPLC-MS method; type: ADME, organism-based; parameters: dose 3 mg/kg, route oral; details: in vivo; in short: as §2
[13] = Apparent elimination half life in Sprague-Dawley rat at 3 mg/kg, iv by HPLC-MS method; type: ADME, organism-based; parameters: dose 3 mg/kg, route intravenous; details: in vivo, read-out: betat1/2(app) (converted); in short: as §2
[14] = Tmax in Sprague-Dawley rat at 3 mg/kg, po by HPLC-MS method; type: ADME, organism-based; parameters: dose 3 mg/kg, route oral; details: in vivo; in short: as §2
[15] = system: Transmissible gastroenteritis virus; experiment: Antiviral activity against Transmissible gastroenteritis virus infected in ST cells assessed as reduction in caspase-3 activation pre-treated before virus infection measured 16 hrs post virus infection by Western blotting; type: functional, organism-based
In short: (§4)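 ST cells pretreated with compound, then infected with TGEV. Western blot for nucleocapsid (N) protein, caspase 3 (cleavage of procaspase 3) and GAPDH at 16 hpi. Representative of at least three independent experiments.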

[16] = system: RAW264.7; experiment: Reduction in LPS/INFgamma-induced iNOS protein expression in mouse RAW264.7 cells incubated for 20 hrs by Western blotting; type: functional, cell-based; in short: as §3
[17] = Clearance in Sprague-Dawley rat at 3 mg/kg, iv by HPLC-MS method; type: ADME, organism-based; parameters: dose 3 mg/kg, route intravenous; details: in vivo; in short: as §2
[18] = system: A549; experiment: Growth inhibition of human A549 cells; type: functional; in short: as §1
[19] = Volume of distribution at steady state in Sprague-Dawley rat at 3 mg/kg, iv by HPLC-MS method; type: ADME, organism-based; parameters: dose 3 mg/kg, route intravenous; details: in vivo, read-out: Vdss; in short: as §2
[20] = system: MCF7; experiment: Induction of c-Jun protein accumulation in human MCF7 cells incubated for 24 hrs by Western blotting; type: functional, cell-based
[21] = system: A549; experiment: Down regulation of cyclin A2 expression in human A549 cells incubated for 24 hrs by Western blotting; type: functional, cell-based
[22] = system: NCI-H460; experiment: Induction of c-Jun protein accumulation in human NCI-H460 cells incubated for 24 hrs by Western blotting; type: functional, cell-based
[23] = AUC (0 to infinity) in Sprague-Dawley rat at 3 mg/kg, po by HPLC-MS method; type: ADME, organism-based; parameters: dose 3 mg/kg, route oral, time infinity; details: plasma
In short: (§5)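 Male rats (330−380 g, 9−10 weeks old), jugular vein cannulated 1 day before dosing, fasted; 3 mg/kg iv or oral in DMA/PEG400 (30/70, v/v), n = 3. Blood (150 μL) drawn at 0, 2, 5 (iv only), 15, 30 min and 1, 2, 4, 6, 8, 12, 24 h, kept on ice; plasma analysed by HPLC-MS; noncompartmental analysis.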

[24] = system: NCI-H460; experiment: Down regulation of cyclin A2 expression in human NCI-H460 cells incubated for 24 hrs by Western blotting; type: functional, cell-based
[25] = system: MCF7; experiment: Down regulation of cyclin A2 expression in human MCF7 cells incubated for 24 hrs by Western blotting; type: functional, cell-based
[26] = system: A549; experiment: Induction of c-Jun protein accumulation in human A549 cells incubated for 24 hrs by Western blotting; type: functional, cell-based
[27] = system: Transmissible gastroenteritis virus; experiment: Antiviral activity against Transmissible gastroenteritis virus infected in ST cells assessed as reduction in N-protein expression pre-treated before virus infection measured 16 hrs post virus infection by Western blotting; type: functional, organism-based; in short: as §4
[28] = AUC (0 to infinity) in Sprague-Dawley rat at 3 mg/kg, iv by HPLC-MS method; type: ADME, organism-based; parameters: time infinity, dose 3 mg/kg, route intravenous; details: plasma; in short: as §5
[29] = system: HepG2; experiment: Growth inhibition of human HepG2 cells; type: functional; in short: as §1
[30] = Cytotoxicity against mouse RAW264.7 cells; type: cell-based
In short: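 RAW264.7 cells stimulated with LPS/IFNγ and compound-treated in parallel with the NO assay; CC50 taken as concentration giving 50% inhibition of cell growth. Mean of at least three experiments, each in duplicate.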

[31] = system: Murine hepatitis virus; experiment: Antiviral activity against Murine hepatitis virus JHM infected in mouse DBT cells assessed as reduction in virus-induced cytopathic effect at 0.2 to 2 uM pre-treated 1 hr before virus infection and measured 24 hrs post infection by phase contrast microscopy; type: functional, organism-based
In short: (§6)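 DBT murine astrocytoma cells in DMEM/10% heat-inactivated FBS, seeded 2.8 × 10⁵ cells/well the day before infection. Medium switched to DMEM/2% FBS, compound added 1 h before MHV-JHM infection at MOI 0.005. Cytopathic effect viewed by phase contrast and N protein by immunofluorescence at 24 hpi.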

[32] = system: Murine hepatitis virus; experiment: Antiviral activity against Murine hepatitis virus JHM infected in mouse DBT cells assessed as reduction in N-protein expression at 0.2 to 2 uM pre-treated 1 hr before virus infection and measured 24 hrs post infection by immunofluorescent assay; type: functional, organism-based; in short: as §6
[33] = system: RAW264.7; experiment: Antiinflammatory activity in mouse RAW264.7 cells assessed as inhibition of LPS-induced nitric oxide production incubated for 18 hrs by nitrate/nitrite assay; type: functional, cell-based; details: RAW264.7, 18 h
In short: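 RAW264.7 seeded 65000 cells/well, cultured 24 h, then medium replaced with complete medium containing IFNγ (20 ng/mL)/LPS (5 μg/mL) plus compound at various concentrations for 18 h; nitric oxide measured by Nitrate/Nitrite kit. EC50 as mean of at least three experiments, each in duplicate.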

Row | Compound | EC50 [1] [nM] | GI50 [2] [nM] | GI50 [3] [nM] | GI50 [4] [nM] | GI50 [5] [nM] | GI50 [6] [nM] | solubility [7] | bioavailability [8] [%] | solubility [9] [mM] | Activity [10] | Activity [15] | Activity [16] | GI50 [18] [nM] | Activity [20] | Activity [21] | Activity [22] | Activity [24] | Activity [25] | Activity [26] | Activity [27] | other results
1 | COc1ccc(C2=C(c3ccc(OC)c(OC)c3)CN3CCC[C@H]3C2)cc1OC | 15400 | 17000 | 14500 | 18500 | 17300 | 24200 | – | – | – | – | – | – | – | – | – | – | – | – | – | – | –
2 | COc1cc2c3c(c4cc(OC)c(OC)cc4c2cc1OC)CN1CCCCC1C3 (stereo not given) | 30 | 100 | 140 | 110 | 140 | 140 | soluble | 53 | 12.3 (≈ 5010 µg/mL) | – | – | – | – | – | – | – | – | – | – | – | –
3 | CCN1CCc2c(c3cc(OC)c(OC)cc3c3cc(OC)ccc23)C1 | 580 | 300 | 320 | 370 | 570 | – | – | 105 | – | Active | Active | Active | 400 | Active | Active | Active | Active | Active | Active | Active | half-life [11]: 6.3 h; Cmax [12]: 535 ng/mL; half-life [13]: 16 h; Tmax [14]: 0.3 h; clearance [17]: 20 mL/min/kg; Vd [19]: 5.1 L/kg; AUC(0-inf) [23]: 2470 ng·h/mL; AUC(0-inf) [28]: 2320 ng·h/mL; GI50 [29]: 660 nM
4 | COc1cc2c3c(c4cc(OC)c(OC)cc4c2cc1OC)CN1CCC[C@@H]1C3 [TYLOPHORINE] | 80 | 230 | 190 | 240 | 270 | 270 | soluble | 66 | 10 (≈ 3930 µg/mL) | Active | Active | Active | – | Active | Active | Active | Active | Active | Active | Active | CC50 [30]: 1240 nM; Activity [31]: Active; Activity [32]: Active; EC50 [33]: 270 nM
5 | CCN1CCc2c(c3cc(OC)c(OC)cc3c3cc(OC)c(OC)cc23)C1 | 1650 | 1010 | 620 | 750 | 1570 | – | soluble | – | 50 (≈ 19100 µg/mL) | – | – | – | 970 | – | – | – | – | – | – | – | CC50 [30]: > 4000 nM; EC50 [33]: 1420 nM; GI50 [29]: 1000 nM
